# PP5 inh = inhibitors of human protein phosphatase 5 (PP5); P53041; purified PP5c, OMFP substrate fluorescence; inhibition, % at 6.7 µM; hit rate 0.18% among 320,000; AID 1987;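 active = inhibition above the campaign's mean inhibition across all tested compounds plus 3 SD, cut at about 9.5% in these data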
# Target sequence (P53041 whole entry, looked up): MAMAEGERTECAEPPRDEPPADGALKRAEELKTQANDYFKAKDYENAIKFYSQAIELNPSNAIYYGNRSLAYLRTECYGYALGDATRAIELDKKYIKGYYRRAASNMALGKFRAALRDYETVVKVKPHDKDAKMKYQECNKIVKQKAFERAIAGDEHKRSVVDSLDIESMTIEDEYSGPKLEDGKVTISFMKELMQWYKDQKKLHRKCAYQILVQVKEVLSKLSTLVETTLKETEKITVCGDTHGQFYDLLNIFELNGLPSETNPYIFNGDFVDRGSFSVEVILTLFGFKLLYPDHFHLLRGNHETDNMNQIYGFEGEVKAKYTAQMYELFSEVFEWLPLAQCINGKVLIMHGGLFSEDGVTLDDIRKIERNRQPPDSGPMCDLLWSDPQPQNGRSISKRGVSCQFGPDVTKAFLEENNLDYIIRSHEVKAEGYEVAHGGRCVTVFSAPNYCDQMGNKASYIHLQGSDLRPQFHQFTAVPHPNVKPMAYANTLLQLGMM
# Apaf-1 inh = inhibitors of human Apaf-1 apoptosome; reconstituted apoptosome caspase-3 activity, DEVD-Rh110 fluorescence; inhibition, % at 20 µM; hit rate 0.71% among 330,000; active = inhibition of at least 40% at 20 µM
#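 Material: cell-free apoptosome with Apaf-1, procaspase-3 and caspase-9; Buffer or medium: Hepes pH 7.5 with detergent and BSA; Reagent: cytochrome c trigger plus (Z-DEVD)2-Rh110 caspase-3 substrate; Times: compound with Apaf-1, dATP, procaspase-3 30 min, then 50 min reaction, room temperature; Technique: Rh110 fluorescence intensity.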
# PP1 inh = blocks human PP1-alpha phosphatase, a PP5 counter-screen | inhibition, % at 6.7 µM | purified PP1alpha, OMFP fluorescence | P62136 | hit rate 0.9% among 320,000 | AID 2235;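 active = inhibition above the mean inhibition of all tested compounds plus 3 SD, computed separately for each screening campaign, cut at about 15% in these data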
# GSTO1 counter = blocks human GSTO1 in RBBP9 counter-screen; P78417; recombinant GSTO1, activity-based probe fluorescence polarization; inhibition, % at 5.96 µM; hit rate 1.1% among 300,000;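 active = inhibition above the campaign mean inhibition plus 3 SD, cut at about 35% in these data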
# TDP2 absorb = blocks human TDP2 phosphodiesterase activity; O95551; recombinant TDP2, T5PNP hydrolysis, p-nitrophenol absorbance 415 nm; inhibition, % at 12.8 µM; hit rate 0.34% among 370,000; AID 720702;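 active = inhibition above the mean of all tested compounds plus 3 SD, set per campaign, cut at about 25% in these data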
#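 System: recombinant human TDP2 / Amount: 120 nM TDP2 per well / Also added: 5 mM T5PNP chromogenic substrate / Doses: 12.8 µM single point, 1% DMSO / Incubation: 2 h at 37 °C / Detection: p-Nitrophenol epi absorbance / Evaluation: % inhibition relative to enzyme-containing and enzyme-free wells / Repeats: singlicate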
# PP1 inh confirm = human PP1 phosphatase inhibition, confirmation | shares compounds with PP1 inh | purified PP1alpha, OMFP substrate fluorescence | inhibition, % at 6.7 µM | hit rate 52% among 1,900;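 active = mean PP1 inhibition above a set limit taken from the earlier primary screen, cut at about 15% in these data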
# PP5 inh counter = PP5 phosphatase inhibition, counter-screen for PP1 inhibitors. shares compounds with PP1 inh. purified PP5c, OMFP fluorescence. inhibition, % at 6.7 µM. hit rate 4% among 1,900;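 active = mean PP5 inhibition over triplicate wells above about 9.5% taken from the earlier PP1 screen, limit read from the data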
# A number is an active result; 0 = inactive; - = no result given. Sampled rows, rich in hits. Any-hit rate of the full collection: about 2.1%.
SMILES,PP5 inh,Apaf-1 inh,PP1 inh,GSTO1 counter,TDP2 absorb,PP1 inh confirm,PP5 inh counter
COc1ccc(/C=C/c2ccc3c(Br)ccc(O)c3n2)cc1,0,0,22,0,0,19,0
Cc1ccc(NC(=O)Nc2nnc(-c3ccncc3)s2)cc1C,0,0,25.4,0,0,29.1,0
CC(C)Oc1cccc(-c2n[nH]c(=S)n2N=Cc2ccc(OCc3ccccc3)cc2)c1,-,-,-,-,0,-,-
COc1ccc(COC(=O)CN2C(=O)NC3(CCCC3)C2=O)cc1F,0,0,34.3,0,0,0,0
Cc1ccc(C(C)C)c(OCc2nn(CC(=O)c3ccc(Cl)cc3)c3[n+]2CCCCC3)c1,0,0,23,0,0,0,0
CCCCc1ccc2nc(NC(=O)c3ccco3)sc2c1,-,-,-,-,0,-,-
COC(=O)C1=C(C)N(C)C(=NCc2ccc3c(c2)OCO3)NC1c1cccc(F)c1 (centres undefined),-,-,-,-,0,-,-
CN(CC1CCCO1)S(=O)(=O)c1ccc(C(=O)Nc2nc3cc4c(cc3s2)OCO4)cc1 (centres undefined),0,0,23,0,0,26,0
O=C(Nc1cccc(C(F)(F)F)c1)c1cc[n+]([O-])cc1,0,0,0,0,0,-,-
COc1ccc(-c2nnc(NC(=O)c3ccc(F)cc3)o2)cc1,0,0,24.4,0,0,25.1,0
C(=C\c1ccccc1)/CSc1nnc(COc2ccccc2)n1Cc1ccco1,-,-,-,-,0,-,-
CCCSc1nnc(N2C(=O)C(O)=C(C(=O)c3ccco3)C2c2ccccc2F)s1 (centres undefined),0,0,22,0,0,0,0
COc1cc(-c2cc(NC=O)c3ncc(-c4ccc(C(C)=O)cc4)n3c2)ccc1O,-,-,-,-,0,-,-
Cc1ccc(S(=O)(=O)N(C)[C@H]2C[C@H]3c4cc(N5CCOCC5)ccc4CCN3C[C@H]2[C@H](C)O)cc1,-,-,-,-,0,-,-
COC(=O)c1cc(-c2cccs2)nn1-c1ccccc1,0,0,0,0,0,-,-
O=C(O)C1C2CCC(O2)C1C(=O)Nc1ccc(F)cc1 (centres undefined),43.9,0,30.7,0,0,0,0
N#Cc1c(SCC(=O)Nc2nc3ccccc3s2)sc2c(O)cc(=O)[nH]c12,0,0,18.7,-,0,0,0
Cc1cc(NS(=O)(=O)c2ccc(NC(=O)Cc3cccs3)cc2)no1,0,0,0,0,-,-,-
O=C(O)c1ccc(C=NN=Cc2ccco2)cc1,-,-,-,-,0,-,-
CCn1c(=O)c2cc(C(=O)N(C)c3ccc(OC)cc3OC)sc2c2ccccc21,0,0,0,0,0,-,-
O=C(O)c1ccc(NC(=O)C2C3CCC(O3)C2C(=O)O)cc1 (centres undefined),78.7,0,75.3,0,0,30.6,37.5
COc1ccc(CCC(=O)OCC(=O)c2c(N)n(CC(C)C)c(=O)n(C)c2=O)cc1,0,0,0,0,0,-,-
O=c1cc(-c2ccccc2)nc2c(-c3ccccc3)c(C(F)(F)F)[nH]n12,0,0,33.4,0,0,33.4,0
COc1ccccc1CCC(=O)OCC(=O)c1c(N)n(CC(C)C)c(=O)n(C)c1=O,0,0,83,0,0,0,0
CSc1nsc(SCC(=O)Nc2nc3ccc(C)cc3s2)n1,0,0,26,0,0,19,0
SMILES,PP5 inh,Apaf-1 inh,PP1 inh,GSTO1 counter,TDP2 absorb,PP1 inh confirm,PP5 inh counter
CSCCC(NC(=O)c1ccccc1Cl)C(=O)NCC(c1ccco1)N1CCCCC1 (centres undefined),0,0,44.6,0,0,0,0
O=C(NCC1CCCCC1)c1cccc(-c2ccc(O)cc2)c1,0,0,18.3,0,0,0,0
CN(C)c1ccc(C2CNC(c3ccc(Cl)c([N+](=O)[O-])c3)c3[nH]c4ccccc4c32)cc1 (centres undefined),0,0,20.5,0,0,17.3,0
O=Cc1cn(-c2ccccc2)nc1-c1cc2cc(O)ccc2oc1=O,0,0,28,0,0,18,0
CCNC(=O)C1(C)CCCN(C(=O)c2cc(-c3cccs3)oc2C)C1 (centres undefined),-,-,-,-,0,-,-
C[C@@H]1OC(C2CCCCC2)N(C)[C@H]2C[C@H]3c4[nH]c5cccc(-c6ccccc6)c5c4CCN3C(=O)[C@@H]12 (some centres undefined),-,-,-,-,0,-,-
CN1CCc2nc3sc(C(=O)C45CC6CC(CC(C6)C4)C5)c(N)c3cc2C1,0,0,29,0,0,0,0
Cc1nnc2sc(-c3ccc(NC(=O)CSc4ccc(Cl)cc4)cc3)nn12,0,0,18,0,0,0,0
CCCCCCCCCCn1c2c(c(=N)c3c1CCC3)CCC2,0,73.9,20.6,0,0,0,0
C/C(=N\NC(=O)c1nnn(-c2nonc2N)c1CN(C)c1ccccc1)c1ccc(O)cc1,0,0,0,0,0,-,-
Oc1ccc2sc(-c3ccccc3O)c(-c3ccc(OCCN4CCCCC4)cc3)c2c1,-,-,-,-,0,-,-
CC(NCc1ccco1)C(=O)N1CCN(Cc2ccccc2F)CC1 (centres undefined),-,-,-,-,0,-,-
COc1cccc(/C=C/c2ccc3cccc(O)c3n2)c1OC,0,0,20,0,0,17,0
CC(=O)c1cccc(Nc2cc(C)nc3c(C)cc(C)cc23)c1,0,0,0,0,0,-,-
CCC(=O)Nc1ccc(C(=O)COC(=O)c2nc3nccc(C)n3n2)cc1,0,0,20,-,0,0,0
COC(=O)[C@]12C=CCN1[C@@H](c1ccc(Cl)cc1)c1c(c3ccccc3n1S(=O)(=O)c1ccc(C)cc1)C2,-,-,-,-,0,-,-
CSc1nnc(N2C(=O)C(O)=C(C(=O)c3ccc(C)o3)C2c2ccc(C)cc2)s1 (centres undefined),0,0,29.7,0,0,24.5,0
CC(C)=CCC/C(C)=C/C[C@]12C[C@H](C(=O)O)N(C(=O)OC(C)(C)C)[C@@H]1N(C(=O)OC(C)(C)C)c1ccccc12,-,-,-,-,0,-,-
O=C(O)c1ccccc1-c1nc2cc(Cl)ccc2c(=O)n1O,0,0,22.4,0,0,24.4,0
COC(=O)c1c(C)[nH]c(C)c1C(C)=O,0,0,0,0,0,-,-
O=C(Oc1ccc(/C=N/Nc2ccccc2)cc1)c1ccccc1,0,0,20.7,0,0,0,0
O=C(Nc1ccc(N2CCN(C(=O)c3ccco3)CC2)cc1)c1ccc(Br)cc1,0,0,21,0,0,39,0
Nc1nc2c(ncn2[C@@H]2O[C@H](C(=O)NCCc3c[nH]c4ccccc34)[C@@H](O)[C@H]2O)c(=O)[nH]1,-,-,-,-,0,-,-
S=C(Nc1ccc(Br)cc1)OC1CCC12CCC(c1ccccc1)CC2 (centres undefined),-,-,-,-,0,-,-
COc1ccc(C=NNC(=O)c2ccncc2)cc1,-,-,-,-,0,-,-
CCOC(=O)c1nn(-c2ccc(OC)cc2)c(=O)c2c(N)scc12,0,0,0,0,0,-,-
COCCN(CCOC)S(=O)(=O)c1ccc(C(=O)Nc2nnc(C)o2)cc1,0,0,0,0,0,-,-
S=c1[nH]nc(-c2cc(-c3ccccc3)n[nH]2)n1N=Cc1cccc(OCc2ccccc2)c1,-,-,-,-,0,-,-

# Bioassay records from PubChem BioAssay.
